# Assay results from different studies.
# Lines come from different studies, so protocols differ.
# Target: Casein kinase I isoform gamma-2 (CSNK1G2, Homo sapiens, UniProt P78368)
SMILES,effect on,technique,tested at,remaining binding [%]
O=C(c1ccc(Nc2nccc(-c3cc4ccccc4s3)n2)cc1)N1CCC(N2CCCC2)CC1,binding,competition with immobilised ligand,1 µM,94
O=C(NCC1CCOCC1)c1n[nH]cc1NC(=O)c1c(F)cccc1F,binding,competition with immobilised ligand,1 µM,83
CNC(=O)[C@@H]1CC[C@@H](n2c(-c3ccc4cnccc4c3)nc3ccc(C(=O)NCc4cccc(C(N)=O)c4)cc32)C1,binding,competition with immobilised ligand,1 µM,97
O=C(N1CCS(=O)(=O)CC1)N1C[C@H](c2ccc(OC(F)(F)F)cc2)C[C@H](c2nc(C3CC3)no2)C1,cell-free assay,competition with immobilised ligand,1 µM,89
CN(C)c1ncc(F)c(-c2cnn3ncccc23)n1,binding,,1 µM,90
CN([C@@H]1CCc2c(CC(=O)O)c3cc(S(C)(=O)=O)ccc3n2C1)S(=O)(=O)c1ccc(F)cc1,cell-free assay,competition with immobilised ligand,1 µM,100
N#Cc1ccccc1CSc1nnc2c(n1)[nH]c1ccccc12,binding,competition with immobilised ligand,10 µM,81
CCN1CCN(Cc2ccc(C(=O)Nc3ccc(C)c(Oc4ccc5c(c4)CC(=O)N5)c3)cc2C(F)(F)F)CC1,binding,competition with immobilised ligand,1 µM,100
COc1ccnn2ncc(-c3ccnc(N(C)C)n3)c12,binding,,1 µM,81
COc1ccc2c(c1)O[C@@H](c1ccc(OC)c(OC)c1)C[C@H]2NC(=O)C1(c2ccc3c(c2)OC(F)(F)O3)CC1,cell-free assay,competition with immobilised ligand,1 µM,88
CN(C)c1nccc(-c2cnn3ncccc23)n1,binding,,1 µM,85
Cn1nc(C(F)(F)F)cc1-c1cnc(N2CCc3cc(S(=O)(=O)Nc4c(F)cc(Cl)cc4F)cc(N4CCCC4=O)c32)nc1,cell-free assay,competition with immobilised ligand,1 µM,100
N[C@@H]1CCN(c2nccc(-c3cnn4ncccc34)n2)C1,binding,,1 µM,82
O=C(NCCCN1CCOCC1)c1ccc(Nc2ncc(Cl)c(-c3ccc(Cl)s3)n2)cc1,binding,competition with immobilised ligand,1 µM,100
CN([C@@H]1CCc2c(CC(=O)O)c3ccccc3n2C1)S(=O)(=O)c1ccc(F)cc1,cell-free assay,competition with immobilised ligand,1 µM,100
CC1CCCN1c1nccc(-c2cnn3ncccc23)n1 (centres unmarked),binding,,1 µM,77
O=C(c1ccc(Nc2ncc(Cl)c(-c3ccc(Cl)s3)n2)cc1)N1CCC(N2CCCC2)CC1,binding,competition with immobilised ligand,1 µM,100
C[C@H]1CCN(c2nccc(-c3cnn4ncccc34)n2)C1,binding,,1 µM,64
CCS(=O)(=O)c1cc2cc(C[C@](O)(CC(C)(C)c3ccc(F)cc3C(N)=O)C(F)(F)F)[nH]c2cn1,cell-free assay,competition with immobilised ligand,1 µM,93
COc1ncc2cc3ccccc3nc2c1C#N,cell-free assay,competition with immobilised ligand,5 µM,98
